CHT block: inhibitors of human choline transporter CHT; Q9GZV3; CHT-expressing cells, membrane potential dye, choline response; stronger effect = lower value; B-score at 10 µM; hit rate 0.86% among 310,000;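 active = B-score over 3 SD under the library average, and starting fluorescence ratio not unusually high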;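 also: choline stimulus applied at its EC90 after an EC20 pre-addition; B-score computed on integrated fluorescence ratio after choline addition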
PHOSPHO1 inh: PHOSPHO1 (human) inhibition. hit rate 1.1% among 290,000. AID 1565. inhibition, % at 13.3 µM. Q8TCT1. recombinant PHOSPHO1, absorbance phosphatase assay; in the data active = inhibition above about 60%
Target sequence (Q8TCT1 whole entry, looked up): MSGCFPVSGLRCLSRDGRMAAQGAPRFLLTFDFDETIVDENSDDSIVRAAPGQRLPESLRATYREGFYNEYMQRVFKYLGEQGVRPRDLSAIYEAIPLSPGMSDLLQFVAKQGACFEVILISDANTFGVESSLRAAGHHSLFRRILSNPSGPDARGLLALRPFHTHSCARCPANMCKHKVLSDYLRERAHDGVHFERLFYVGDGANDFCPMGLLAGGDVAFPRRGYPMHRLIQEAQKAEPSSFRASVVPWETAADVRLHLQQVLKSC
Lipid droplet: hepatic lipid droplet formation modulation | AML12 mouse hepatocytes, oleate lipid droplets, BODIPY imaging | AID 1656 | hit rate 0.4% among 240,000 | inhibition, % at 6.5 µM;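 active = lipid droplet intensity inhibited by at least 50%, with more than 500 cells counted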
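Assay system: AML12 hepatocytes (mouse) / Also added: 100 µM oleic acid challenge / Times: overnight treatment with compound plus oleate / Detection: high-content imaging of BODIPY-stained droplets and DAPI nuclei / Evaluation: % inhibition of lipid droplet signal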
HSF1 inh: HSF1 inhibition; NIH3T3-HGL HSE-luciferase, MG132-induced, luminescence 8 h; stronger effect = lower value; activity change, negative = inhibition, % at 7.5 µM (by protocol); hit rate 0.77% among 300,000; AID 2098;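 active = more than half of replicate wells show activity change below -50%, luminescence cut by over half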;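 also: luciferase reports HSF-1 transcriptional activity via heat shock element; 0% = median of DMSO wells and -100% = zero luminescence signal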
HSF1 activator: increases HSF-1 driven luciferase reporter signal; AID 504408; activation, % at 9 µM; NIH3T3-HGL HSF-1 luciferase reporter, MG132, 8 h; 100% = twice DMSO control signal; hit rate 1.7% among 300,000;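 active = mean replicate activation of at least 50% with a set share of replicates each reaching 50%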;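 also: 0% = median of the neutral control wells and 100% = twice that signal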
CHT PAM: allosterically activates the human high affinity choline transporter | B-score at 10 µM | hit rate 0.49% among 310,000 | CHT-expressing cells, membrane potential dye, choline EC20; stronger effect = higher value; LV-AA mutant CHT in HEK293 cells | Q9GZV3;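 active = initial fluorescence not abnormally high and integrated response B-score, plate-corrected, over 3 SD above library mean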
CHT block conf: confirmation of human choline transporter CHT inhibitors. shares compounds with CHT block. CHT-expressing cells, choline membrane potential dye; LV-to-AA substituted CHT, HEK293 cells. CHT activity remaining % of control (stronger effect = lower value), % at 10 µM. hit rate 70% among 2,400. AID 493221;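 active = choline transporter activity left, mean of duplicates at 10 µM, below buffer-only control mean minus 3 SD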;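 also: depolarization triggered by choline at its EC90 following an EC20 pre-addition; 0% = hemicholinium-3 full block and 100% = buffer-only control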
HEK293 MPD ctr: counter-screen for CHT inhibitors: effect in parental HEK293 cells | membrane potential ratio readout (active if shifted either direction beyond buffer ±3SD; no single direction) at 10 µM | shares compounds with CHT block | hit rate 4% among 2,400 | membrane potential dye, choline response; active = decrease or increase beyond buffer ±3SD | AID 493222;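 also: parental cells lack the transporter so any hit is non-specific; ratio is peak minus trough fluorescence over baseline after EC90 choline challenge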
An asterisk follows results filed as active; i = inactive; x = not tested or not shown. Rows were chosen to be rich in hits. Some 4.9% of all compounds tested hit in one or more screens of this group.

SMILES	CHT block	PHOSPHO1 inh	Lipid droplet	HSF1 inh	HSF1 activator	CHT PAM	CHT block conf	HEK293 MPD ctr
Cc1cc(C)n(CCNC(=O)CC2C(=O)NCCN2Cc2ccccc2C(F)(F)F)n1 (configuration not stated)	-6.39*	34.6	-1.7	-1.9	-5.1	i	i	i
CCn1cc(C(=O)OCC(=O)c2ccccc2)c(=O)c2ccc(C)nc21	x	-2.7	7.1	-3.4	-2.9	x	x	x
CS(=O)(=O)N1CCc2cc(S(=O)(=O)N3CCCCC3)ccc21	-7.45*	-32.7	-4.1	0.1	13.9	i	i	i
COC(=O)c1ccc(/C(O)=C(\C#N)c2nc3ccccc3s2)cc1	-6.45*	8.9	x	2.6	23.5	i	i	i
O=C(C[n+]1cccc(Br)c1)c1cccs1	-9.17*	x	2.6	5.5	4.1	i	26.4%*	i
Cc1cc(CN(C)C(=O)c2cc(COc3ccc(F)cc3Cl)on2)n[nH]1	-6.04*	60.1*	-8.8	1.9	23.0	i	54.6%*	i
CC(C)C(NC(=O)c1ccccc1Br)c1ccccc1 (configuration not stated)	-5.32*	47.1	-24.9	2.0	14.4	i	i	i
CCSC1=C(C#N)C2(CCCC2)C(C#N)=C(N)N1	i	16.4	x	3.9	-11.9	i	x	x
NC(=O)CC(NC(=O)c1ccc(Br)cc1)c1ccc(N2CCCCCC2)c([N+](=O)[O-])c1 (configuration not stated)	-7.74*	-1.7	x	45.5	74.0*	i	58.6%*	i
CCCc1nnc(NC(=O)c2nc(S(=O)(=O)Cc3cccc(C)c3)ncc2Cl)s1	-5.2*	29.8	22.7	-59.7*	-69.4	i	29.7%*	i
O=C(CCc1ccccc1O)NC1CCCc2ccccc21 (configuration not stated)	-6.16*	44.9	-12.0	2.2	-2.1	i	i	i
CN1CCN(S(=O)(=O)c2ccc(NC(=O)Nc3cccc(Cl)c3)cc2)CC1	-8.11*	-6.7	-11.3	16.4	12.3	i	28.6%*	i
CCOc1cc(C)c(Cl)cc1S(=O)(=O)NCc1ccco1	i	-6.1	-7.6	1.4	-0.8	i	x	x
O=C(CC1C(=O)NCCN1Cc1c(F)cccc1Cl)NCCCN1CCCC1=O (configuration not stated)	i	-14.2	-2.3	-3.4	-1.1	i	x	x
Oc1c(Br)cc(/C=N/NC(=S)NCc2ccco2)cc1Br	-5.06*	24.3	-3.2	-0.6	16.4	i	67.3%*	i
O=C(CCC(=O)N1CCN(c2ccccc2F)CC1)N1CCN(c2ccc(F)cc2)CC1	-5.38*	24.1	15.0	-5.1	-7.4	i	68.6%*	i
Cc1cccc(C)c1NC(=O)CSc1cc(C(=O)c2nccn2C)c2ccccc2n1	-9.55*	-32.0	-12.0	-3.1	6.1	i	i	i
COc1ccccc1CN1CCCC(C(=O)N(C)Cc2ccccc2)C1 (configuration not stated)	x	25.3	0.1	-5.3	-1.1	x	x	x
Cn1c2c(c(=O)c3ccccc31)CCCC2	-8.96*	27.3	-0.7	0.7	-3.0	i	3.9%*	i
CCCOc1ccc2ccccc2c1/C=C1\SC(=O)NC1=O	-6.39*	28.7	7.0	0.0	13.3	i	i	i
O=C(NC(=S)NC1CCCC1)c1ccccc1	i	-5.4	-8.2	20.4	26.8	i	x	x
Cc1cc(=O)n2c(n1)NC(=NCc1ccccc1)NC2c1ccccc1 (configuration not stated)	i	-18.7	-52.8	1.8	10.9	i	x	x
CCOc1cc(Br)ccc1S(=O)(=O)NCc1ccccc1	-6.26*	-11.4	x	-1.6	4.5	i	i	i
CCCCNC(=O)Nc1c(C(=O)OC)[nH]c2ccc(C)cc12	-6.89*	12.4	-17.6	-2.6	-2.0	i	i	i
O=C(N/N=C/c1sc2ccccc2c1O)c1ccccc1	-20.2*	6.0	0.5	197.3	270.4*	i	-81.5%*	-55.3*
SMILES	CHT block	PHOSPHO1 inh	Lipid droplet	HSF1 inh	HSF1 activator	CHT PAM	CHT block conf	HEK293 MPD ctr
O=c1c2ccccc2nc2ccc(NCc3ccco3)nn12	i	20.6	x	6.9	30.3	i	x	x
Fc1ccc(-c2n[nH]c(=S)n2Cc2ccccc2)cc1	i	-48.2	-0.5	9.3	12.3	i	x	x
COc1ccc(NC(=O)CN(C)C(=O)c2ccc(N3CCOCC3)c([N+](=O)[O-])c2)cc1	i	x	x	-2.2	-2.7	i	x	x
O=C1N=C(N2CCOCC2)S/C1=C\c1ccccc1OS(=O)(=O)c1ccccc1	i	20.0	6.7	-10.5	-10.9	i	x	x
COc1ccc(N(CC(=O)N/N=C/c2ccc(OC)cc2OC)S(=O)(=O)c2ccccc2)cc1	i	14.1	x	4.0	22.6	i	x	x
CC1CCN(CCNC(=O)C2CCCN(S(=O)(=O)c3cccc4nsnc34)C2)CC1 (configuration not stated)	-8.12*	22.5	-0.4	-6.7	-2.1	i	18.1%*	i
C=CCN1c2ccccc2[C@]23C[C@@H](C(=O)OC)N(C(=O)CC(C)C)C2=NC(C(=O)OC)=C(C(=O)OC)[C@H]13	i	4.5	x	-0.6	-4.1	i	x	x
CCOC(=O)c1cccc(Nc2ncnc3ccccc23)c1	-8.18*	8.7	2.4	-4.4	-0.9	i	24.9%*	i
Cc1csc(NC(=O)CSc2nnc(-c3ccoc3C)n2Cc2ccco2)n1	-5.29*	-25.3	-0.1	-0.4	7.5	i	i	i
Cc1ccc(C(=O)C[n+]2cc(-c3ccc(C)cc3)n3c2CCCCC3)cc1	i	43.3	x	8.2	2.1	i	x	x
Cc1ccc(NC(=O)COC(=O)C2C3CC4OC(=O)C2C4C3)cc1 (configuration not stated)	i	32.5	15.8	-4.9	0.0	i	x	x
